Laboratory results from publication PMC9582731 (RSC Advances, 2022).

Columns and labels:
in vitro = type: cell-based; details: mouse
[1] = test system: acetic acid-induced writhing in mice; assay: Acetic acid-induced writhing analgesic test; type: in vivo; details: 3 days, acetic acid i.p., Kunming mice
[2] = test system: λ-carrageenan-induced mouse paw edema; assay: λ-carrageenan-induced mouse paw edema test; type: in vivo; details: 10 mg kg^−1 i.g., 2 h before λ-carrageenan, at 2–6 h, ICR mice
How it was run: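 Test compound given at a low and a high dose, alongside a blank group, a carrageenan-only model group and an indomethacin positive-control group; paw swelling induced with λ-carrageenan.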

[3] = test system: λ-carrageenan-induced paw edema tissue; assay: H&E histological examination of paw edema tissue; type: in vivo, mice; details: treated animals vs λ-carrageenan model group
How it was run: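 Mice given λ-carrageenan to induce paw edema. Groups: blank, model, indomethacin (positive control), and test compound at low and high dose. Paw tissue was examined by H&E staining for histological change or by immunohistochemical staining for TNF-α, including bone.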

Compound: COC1=C[C@@H]2[C@@H]3Cc4ccc(OC)c(O)c4[C@]2(CCN3C)CC1=O [SIN, Sinomenine]
- IC50 (in vitro): > 100 µM
- Effect on number of writhes ([1]; 200 mg kg^−1 i.g.): almost no analgesic effects

Compound: COc1ccc2c(c1)c(CC(=O)O)c(C)n2C(=O)c1ccc(Cl)cc1 [Indo, indomethacin]
- IC50 (in vitro): > 100 µM
- Effect on paw edema [2]: significantly inhibited the development of edema
- Histological change of paw biopsies (H&E) [3]: a reduction in the λ-carrageenan-induced inflammatory response

Compound: O=C(O)Cc1ccccc1Nc1c(Cl)cccc1Cl [Voltaren]
- Effect on number of writhes ([1]; 19.5 mg kg^−1 i.g.): reduce the number of writhes considerably
